Legend:
[1] = Passive permeability across apical to basolateral side in dog RRCK cells incubated for 30 mins; assay type: ADME, cell-based, Canis lupus familiaris, MDCKII-LE; details: MDCK, read-out: permeability
Procedure, shortened: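 Passive absorptive permeability was measured from the apical to the basolateral side in RRCK cells after a 30 min preincubation. Values are reported as the mean, in 10–6 cm/s.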

[2] = biological target: T1, C5a anaphylatoxin chemotactic receptor 1 (Homo sapiens) (UniProt P21730); experiment: Binding affinity to C5aR1 receptor (unknown origin) assessed as binding constant; details: time 10.0 min
T1 sequence (whole entry): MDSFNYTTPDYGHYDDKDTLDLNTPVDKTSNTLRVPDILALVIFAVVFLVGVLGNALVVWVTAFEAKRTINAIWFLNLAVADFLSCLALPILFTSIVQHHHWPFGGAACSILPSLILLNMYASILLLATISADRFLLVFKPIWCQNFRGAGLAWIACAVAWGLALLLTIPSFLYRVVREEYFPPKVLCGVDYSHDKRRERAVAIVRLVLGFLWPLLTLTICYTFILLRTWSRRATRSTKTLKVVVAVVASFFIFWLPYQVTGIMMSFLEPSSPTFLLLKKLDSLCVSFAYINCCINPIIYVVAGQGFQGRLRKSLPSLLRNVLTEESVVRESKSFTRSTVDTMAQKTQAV

SMILES	Papp A→B at 0.5 h [1]	Kb ([2]; filed as antagonist)	Kb [2]
CCCC[C@H]1C(=O)N(C)CCC[C@H](NC(=O)[C@@H](C)Cc2ccccc2)C(=O)N2CCC[C@H]2C(=O)N[C@H](CC2CCCCC2)C(=O)N[C@@H](Cc2ccc(F)cc2)C(=O)N1C	42 nm/s		> 9.5 µM
C[C@@H](Cc1ccccc1)C(=O)N[C@H]1CC[C@H]2CCCN2C(=O)[C@H](Cc2ccccc2)NC(=O)[C@H](Cc2ccc(F)cc2)NC(=O)[C@@H](CC2CCCCC2)NC(=O)[C@@H]2CCCN2C1=O	34 nm/s	0.0465 µM	
CCCC[C@@H]1NC(=O)[C@H](Cc2ccc(F)cc2)N(C)C(=O)[C@@H](CC2CCCCC2)NC(=O)[C@@H]2CCCN2C(=O)[C@@H](NC(=O)[C@@H](C)Cc2ccccc2)CCCN(C)C1=O	26 nm/s		> 10 µM
C[C@@H](Cc1ccccc1)C(=O)N[C@H]1CCCN(C)C(=O)[C@H](Cc2ccccc2)NC(=O)[C@H](Cc2ccc(F)cc2)NC(=O)[C@@H](CC2CCCCC2)NC(=O)[C@H]([C@@H](C)O)NC1=O	55 nm/s	0.0389 µM	
C[C@@H](Cc1ccccc1)C(=O)N[C@H]1CCN(C)C(=O)C[C@H](Cc2ccccc2)NC(=O)[C@H](Cc2ccc(F)cc2)N(C)C(=O)[C@@H](CC2CCCCC2)NC(=O)[C@@H]2CCCN2C1=O	21 nm/s	0.127 µM	

More lines, main results first:

Papp A→B at 0.5 h [1]	SMILES	Kb ([2]; filed as antagonist)	Kb [2]
65 nm/s	C[C@@H](Cc1ccccc1)C(=O)N[C@@H]1C(=O)N2CCC[C@H]2C(=O)N[C@H](CC2CCCCC2)C(=O)N[C@@H](Cc2ccc(F)cc2)C(=O)N[C@@H](Cc2ccccc2)C(=O)N2CCC1CC2	0.0828 µM	
50 nm/s	C[C@@H](Cc1ccccc1)C(=O)N[C@H]1CCN(C)C(=O)C[C@H](Cc2ccccc2)NC(=O)[C@H](Cc2ccc(F)cc2)NC(=O)[C@@H](CC2CCCCC2)NC(=O)[C@@H]2CCCN2C1=O	0.00552 µM	
26 nm/s	C[C@@H](Cc1ccccc1)C(=O)N[C@H]1CCCN(C)C(=O)[C@H](Cc2ccccc2)NC(=O)[C@H](Cc2ccc(F)cc2)NC(=O)[C@@H](CC2CCCCC2)NC(=O)[C@@H]2CCCN2C1=O	0.0363 µM	
44 nm/s	CCCC[C@@H]1NC(=O)[C@H](Cc2ccc(F)cc2)NC(=O)[C@@H](CC2CCCCC2)N(C)C(=O)[C@@H]2CCCN2C(=O)[C@@H](NC(=O)[C@@H](C)Cc2ccccc2)CCCN(C)C1=O		> 10 µM
4 nm/s	CCN1CC[C@H](NC(=O)c2ccnn2-c2ccccc2)C(=O)N[C@@H]([C@@H](C)O)C(=O)N[C@@H](CC(C)C)C(=O)N[C@@H](Cc2ccc(F)cc2)C(=O)N[C@@H](Cc2ccccc2)CC1=O	0.054 µM	
111 nm/s	C[C@@H](Cc1ccccc1)C(=O)N[C@H]1CCCN(C)C(=O)[C@H](Cc2ccccc2)NC(=O)[C@H](Cc2ccc(F)cc2)NC(=O)[C@@H](CC2CCCCC2)NC(=O)[C@@H]2CCN2C1=O	0.0575 µM	

Source: ChEMBL document CHEMBL6127151, “Cyclic Peptide C5aR1 Antagonist Design Using Solution Conformational Analysis Derived from Residual Dipolar Couplings” (ACS Med Chem Lett, 2024)
